Test results from paper PMC5199614 (Journal of bone and mineral research : the official journal …, 2016).

Experiments:
C57BL/6J mice [1] = assay: Plasma Pi after iv injection in mice; type: in vivo, mouse; conditions: iv 50 nmol/kg; for time of Pi nadir: after injection; for decline of blood phosphate (Pi) at the nadir: n = 6 per group
[2] = test system: renal proximal tubule cells; type: in vivo, mouse; conditions: 5 minutes (NS^TMR) or 5 or 60 minutes after iv injection
[3] = Persistence of injected ligand in mouse blood and urine; conditions: mice, iv 50 nmol/kg, 1 μL plasma in PBS, n = 6
human PTHR1 = molecular target: T1, human PTHR1 (Homo sapiens, UniProt Q03431); assay: cAMP signaling; type: cell-based; conditions: GP-2.3 cells; for Emax (cAMP-dependent luminescence): vehicle 1.3 ± 0.1, means ±SEM of 10 experiments
T1 sequence (Q03431 27-593): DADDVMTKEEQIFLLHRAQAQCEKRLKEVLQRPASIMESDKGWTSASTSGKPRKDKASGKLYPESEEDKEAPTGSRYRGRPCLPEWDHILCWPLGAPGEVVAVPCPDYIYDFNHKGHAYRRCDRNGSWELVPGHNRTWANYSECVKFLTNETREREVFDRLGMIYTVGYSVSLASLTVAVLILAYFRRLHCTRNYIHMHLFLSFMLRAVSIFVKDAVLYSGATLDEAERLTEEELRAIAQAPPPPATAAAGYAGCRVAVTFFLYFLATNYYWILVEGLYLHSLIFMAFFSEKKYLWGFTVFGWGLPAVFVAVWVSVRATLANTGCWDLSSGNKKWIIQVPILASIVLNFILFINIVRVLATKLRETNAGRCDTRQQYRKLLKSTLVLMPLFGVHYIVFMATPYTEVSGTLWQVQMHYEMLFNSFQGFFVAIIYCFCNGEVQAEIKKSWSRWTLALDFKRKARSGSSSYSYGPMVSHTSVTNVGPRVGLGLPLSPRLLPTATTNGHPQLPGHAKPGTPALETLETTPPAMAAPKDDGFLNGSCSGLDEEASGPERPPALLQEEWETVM

C57BL/6J mice [4] = assay: Blood ionized calcium after iv injection in mice; type: in vivo, mouse; conditions: iv 50 nmol/kg; for peak blood Ca^2+ increase above pre-injection (t = 0) level: n = 6 per group
[5] = test system: PTHR1-expressing GP-2.3 cells; assay: Confocal microscopy of ligand internalization in GP-2.3 and GS-22A cells; type: cell-based, human; conditions: 100 nM; for ligand localization in GP-2.3 cells: 15 minutes at 21°C, confocal TMR fluorescence; for TMR fluorescence in parental GS-22A cells (not transfected with PTHR1): confocal microscopy
Outline: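 GP-2.3 cells (HEK-293 with stable human PTHR1 and glosensor) and parental GS-22A cells (glosensor only) were grown on coverslips to ~75% confluence. Cells were exposed to TMR-ligand at 100 nM in HBB for 15 min at 21°C, or for 30 min at 4°C to block internalization. They were then rinsed thrice, fixed in 4% formalin for 5 min and mounted with DAPI. Confocal imaging used 405/559 nm excitation.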

C57BL/6J mice [6] = assay: Blood 1,25; type: in vivo, mouse; conditions: iv 50 nmol/kg; for blood 1,25(OH)2D relative to vehicle-injected mice: 2 hours after injection
[7] = humans, cited from earlier work
C57BL/6J mice [8] = assay: Urinary fractional excretion of Ca and Pi after iv injection in mice; type: in vivo, mouse; conditions: iv 50 nmol/kg, spot urine

Row | Substance | time of Pi nadir (C57BL/6J mice [1]) [h] | decline of blood phosphate (Pi) at the nadir (C57BL/6J mice [1]) [%] | immunostained phosphorylated PKA substrate in kidney sections [2] | Emax (cAMP-dependent luminescence) (human PTHR1) [cps × 10^−3] | peak blood Ca^2+ increase above pre-injection (t = 0) level (C57BL/6J mice [4]) | time of return of blood Ca^2+ to baseline (C57BL/6J mice [4]; post-injection) [h] | ligand localization in GP-2.3 cells [5] | TMR fluorescence in parental GS-22A cells (not transfected with PTHR1) [5] | blood 1,25(OH)2D relative to vehicle-injected mice (C57BL/6J mice [6]) | further results
1 | [Lys^13(TMR), Cys^35]PTH(1-35) [PTH^TMR] | 1 | 27 | clear staining for pPKA substrate | 184 ± 12 | ~ 8% | ≤ 24 | located predominantly in internalized vesicles | No such TMR fluorescence was observed | about threefold | time of return of Pi to baseline (C57BL/6J mice [1]): ≤ 4 h; last time point at which plasma TMR fluorescence was detected [3]: 2 h
2 | PTH(1-34) |  |  |  |  |  |  |  |  |  | half-time (t1/2) of disappearance from the circulation ([7]; injected intravenously): 10 ± 0.5 min; half-time ([7]; subcutaneous injection): about 1 hour
3 | TMR-NNGEDHSQITKV [NS^TMR, reference compound] |  |  | little or no green fluorescence |  |  |  |  |  |  | 
4 | PTH(1-84) |  |  |  |  |  |  |  |  |  | serum half-time ([7]; injected subcutaneously): about 2.5 hours
5 | [Lys^13(tetramethyl rhodamine {TMR}), Cys^35(PEG-20,000 Da)]PTH(1-35) [PEG-PTH^TMR] | 2 | 42 | at least comparable to that observed with the PTH^TMR ligand | 178 ± 14 | ~ 21% | 96 | located predominantly in internalized vesicles | No such TMR fluorescence was observed | about threefold | duration of effects on urinary fractional excretion of Ca and Pi (C57BL/6J mice [8]): up to 24 hours; potency (EC50) relative to PTH(1-34) and PTH^TMR (human PTHR1; cAMP): about three- to fivefold weaker; time of peak blood Ca^2+ (C57BL/6J mice [4]; post-injection): 24 h; blood 1,25(OH)2D (C57BL/6J mice [6]; 24 hours after injection): marked increases
